In ChEMBL document CHEMBL1151769, “Triprenylated flavonoids from Dorstenia psilurus and their alpha-glucosidase inhibition properties” (J Nat Prod, 2008):
Calls of active or inactive are those of the source. The rule behind the calls is not given here.

What was measured:
[1] = Inhibition of yeast alpha-D-glucosidase; design: species or system Saccharomyces
Method in brief: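 α-Glucosidase (500 units/mL) with p-nitrophenyl glucopyranoside (0.7 mM final) in 50 mM phosphate buffer pH 6.9, 1% v/v DMSO, 37 °C, 10 min, with or without a range of inhibitor concentrations. Stopped with an equal volume of 100 mM Na2CO3, and p-nitrophenol read at 400 nm. Rate taken from the linear slope of 1-min readings. IC50 derived by kinetic fitting.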

[2] = Inhibition of sweet almonds beta-D-glucosidase; design: species or system Prunus dulcis
[3] = Inhibition of jack bean beta-D-mannosidase; design: species or system Canavalia ensiformis
[4] = tested on: Canavalia ensiformis; assay: Inhibition of jack bean beta-D-mannosidase at 800 uM
[5] = tested on: Prunus dulcis; assay: Inhibition of sweet almonds beta-D-glucosidase at 800 uM

SMILES | IC50 [1] | IC50 [2] | IC50 [3] | Activity [4] | Activity [5]
CC(C)=CCc1c(O)c(CC=C(C)C)c2oc(-c3ccc4c(c3)OC(C)(C)C=C4)c(O)c(=O)c2c1O [DORSILURIN C] | 11.2 µM | 422 µM | 358 µM | – | –
C=C(C)[C@@H](O)Cc1ccc(-c2oc3c(CC=C(C)C)c(O)c(CC=C(C)C)c(O)c3c(=O)c2O)cc1O [DORSILURIN G] | 7.51 µM | 431 µM | 232 µM | – | –
C=C(C)[C@@H](O)Cc1ccc(-c2oc3c(CC=C(C)C)c(O)c4c(c3c(=O)c2O)OC(C)(C)CC4)cc1O [DORSILURIN H] | 24 µM | 671 µM | – | inactive | –
C=C(C)[C@@H](O)Cc1ccc(-c2oc3c4c(c(CC=C(C)C)c(O)c3c(=O)c2O)OC(C)(C)CC4)cc1O [DORSILURIN I] | 21.5 µM | 431 µM | – | inactive | –
CC(C)=CCc1ccc(-c2oc3c4c(c5c(c3c(=O)c2O)OC(C)(C)CC5)OC(C)(C)CC4)cc1O [DORSILURIN K] | 44 µM | – | – | inactive | inactive

The next lines start with the values.

IC50 [1] | IC50 [2] | IC50 [3] | Activity [4] | Activity [5] | SMILES
4.13 µM | 117 µM | 192 µM | – | – | CC(C)=CCc1ccc(-c2oc3c(CC=C(C)C)c(O)c(CC=C(C)C)c(O)c3c(=O)c2O)cc1O [DORSILURIN F]
16.9 µM | 317 µM | 518 µM | – | – | CC(C)=CCc1ccc(-c2oc3c(CC=C(C)C)c(O)c4c(c3c(=O)c2O)OC(C)(C)CC4)cc1O [DORSILURIN J]
426 µM | – | – | – | – | OC[C@H]1NC[C@H](O)[C@@H](O)[C@@H]1O [DUVOGLUSTAT]
